This is an account of results in ChEMBL document CHEMBL3872208, “Synthesis and pharmacological characterization of novel N-(trans-4-(2-(4-(benzo[d]isothiazol-3-yl)piperazin-1-yl)ethyl)cyclohexyl)amides as potential multireceptor atypical antipsychotics” (Eur J Med Chem, 2016).

pEC50, pIC50, pKi: −log10 of the molar value. The source made the active and inactive calls. The rule behind the calls is not given here. Bounds are passed on as bounds.

Series [1] can be described thus: Half life in Sprague-Dawley rat brain at 2 mg/kg, po administered as single dose by LC-MS/MS analysis. The class given is ADME, organism-based. In a few lines:
(§1)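 Male SD rats, single dose: 0.5 mg/kg i.v. or 2.0 mg/kg p.o. Vehicle is 5% DMSO, 10% Solutol HS 15 and 85% PBS. Heparinized blood is sampled at 5, 15 and 30 min and at 1, 2, 4, 8 and 24 h after dosing. Plasma is reported in ng/mL and brain in ng/g. F is derived from the p.o. and i.v. arms.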

Series [2] is described as follows: Cmax in Sprague-Dawley rat brain at 2 mg/kg, po administered as single dose by LC-MS/MS analysis. The class given is ADME, organism-based. Details: dose 2 mg/kg, route oral. In a few lines: as §1
The nature of series [3]: Tmax in Sprague-Dawley rat plasma at 2 mg/kg, po administered as single dose by LC-MS/MS analysis. Format: ADME, organism-based. In a few lines: as §1
The subject of series [4] is Rattus norvegicus. Briefly: Cognitive enhancement effect in Sprague-Dawley rat assessed as reversal of PCP-impaired performance by measuring increase in time spent exploring novel object in comparison to familiar object at 0.1 to 0.2 mg/kg, po administered 60 mins prior to test by novel object recognition assay.
Series [5] has as its system Rattus norvegicus. Briefly: Reversal of PCP-induced hyperlocomotion activity in ip dosed Sprague-Dawley rat pretreated for 10 mins followed by PCP challenge measured after […]. Format: functional, organism-based.
Series [6] relates to Rattus norvegicus. Briefly: Toxicity in Sprague-Dawley rat assessed as cataleptogenic effect by measuring time spent in cataleptic position at 1 to 10 mg/kg, po measured after 0.5 to 2 hrs. Format: organism-based. The following applies: in vivo. In a few lines: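 Male SD rats (180–250 g, n = 7) dosed orally at 1.0, 3.0 or 10.0 mg/kg. Forepaws placed on a bar 0.9 cm in diameter, 11 cm high, at 30, 60 and 120 min after dosing. Time held is expressed as a percentage of the 60 s maximum (mean ± SEM).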

The subject of series [7] is Rattus norvegicus. The series can be described thus: Antipsychotic activity in Sprague-Dawley rat assessed as inhibition of conditioned avoidance behavior at 1.0 to 2.0 mg/kg, ip administered as single dose measured after 1 hr. The class given is functional, organism-based. In a few lines:
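Male SD rats (150–180 g, 6 per group) trained in automated shuttle-boxes; only rats exceeding 80% avoidance were used. Single i.p. dose of 1.0 or 2.0 mg/kg given 1 h before a 20-trial session. Read-out is percentage of avoidance (mean ± SEM, n = 6), compared with the vehicle group.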

Series [8] deals with T1, D(3) dopamine receptor (Homo sapiens, UniProt P35462). The note with it: 10 uM.
T1 sequence (P35462 whole entry): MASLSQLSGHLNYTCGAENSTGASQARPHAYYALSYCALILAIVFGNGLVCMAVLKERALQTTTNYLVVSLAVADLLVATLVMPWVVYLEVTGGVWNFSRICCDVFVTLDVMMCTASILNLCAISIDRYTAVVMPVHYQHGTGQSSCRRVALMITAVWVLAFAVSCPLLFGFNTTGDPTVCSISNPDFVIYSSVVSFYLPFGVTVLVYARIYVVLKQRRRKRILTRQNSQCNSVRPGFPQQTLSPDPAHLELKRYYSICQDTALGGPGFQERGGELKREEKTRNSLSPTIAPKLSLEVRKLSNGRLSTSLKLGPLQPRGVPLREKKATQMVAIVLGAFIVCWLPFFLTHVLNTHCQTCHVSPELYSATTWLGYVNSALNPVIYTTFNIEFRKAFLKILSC
Series [9] can be described thus: Tmax in Sprague-Dawley rat brain at 2 mg/kg, po administered as single dose by LC-MS/MS analysis. The class given is ADME, organism-based. In a few lines: as §1
Series [10] in a line: Cmax in Sprague-Dawley rat brain at 0.5 mg/kg, iv administered as single dose by LC-MS/MS analysis. Format: ADME, organism-based. Further details: dose 0.5 mg/kg, route intravenous. In a few lines: as §1
Series [11] in a line: Half life in Sprague-Dawley rat plasma at 0.5 mg/kg, iv administered as single dose by LC-MS/MS analysis. Format: ADME, organism-based. In a few lines: as §1
The target of series [12] is T2, Muscarinic acetylcholine receptor M1 (Homo sapiens, UniProt P11229).
T2 sequence (P11229 whole entry): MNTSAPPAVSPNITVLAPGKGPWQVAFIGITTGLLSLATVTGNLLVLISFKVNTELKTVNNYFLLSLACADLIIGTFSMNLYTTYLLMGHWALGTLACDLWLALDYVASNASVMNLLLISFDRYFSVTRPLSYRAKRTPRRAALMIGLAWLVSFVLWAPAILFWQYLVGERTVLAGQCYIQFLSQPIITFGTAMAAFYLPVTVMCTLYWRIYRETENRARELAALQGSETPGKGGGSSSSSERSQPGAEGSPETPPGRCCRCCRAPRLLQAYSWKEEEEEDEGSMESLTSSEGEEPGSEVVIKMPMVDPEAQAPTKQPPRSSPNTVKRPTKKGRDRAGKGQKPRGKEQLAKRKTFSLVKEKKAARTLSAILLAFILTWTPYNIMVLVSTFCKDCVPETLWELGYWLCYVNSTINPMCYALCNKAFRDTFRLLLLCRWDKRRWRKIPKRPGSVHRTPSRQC
The series can be described thus: Displacement of [3H]pirenzepine from recombinant human M1 receptor expressed in CHO cell membranes at 1 uM after 60 mins by scintillation counting method relative to control. The note with it: CHO cell membranes expressing recombinant human M1 receptor, probe [3H]pirenzepine. In a few lines: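 Nonspecific binding defined with […]. Filtered on PEI-soaked GF/B and scintillation counted. Expressed as percent inhibition of control specific binding at a single test concentration.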
On the technique in general: Loss of bound radioactivity is the signal in a displacement assay; it reports binding, not function.

Series [13] concerns the target T1, D(3) dopamine receptor. The series can be described thus: Agonist activity at D3 receptor (unknown origin) expressed in cell membranes after 40 mins by [35S]GTPgammaS binding assay. The class given is functional. (In general: GTPγS resists hydrolysis and so accumulates on activated G proteins.)
The target in series [14] is T1, D(3) dopamine receptor. The series can be described thus: Antagonistic activity at D3 receptor (unknown origin) expressed in cell membranes assessed as inhibition of quinpirole-induced response after 40 mins by [35S]GTPgammaS binding assay. The class given is functional. In a few lines: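 Membranes (20 mg membrane protein as printed) incubated 40 min at 30 °C in 50 mM Tris pH 7.4, 5 mM MgCl2, 1 mM EDTA, 100 mM NaCl, 1 mM DTT. Mix contained 0.1 nM [35S]GTPγS, GDP, quinpirole as agonist and varied compound concentrations. Nonspecific binding was taken with Gpp(NH)p. Reaction stopped with ice-cold buffer, then GF/C filtration and scintillation counting. Mean IC50 from two experiments, eight concentrations in duplicate.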

Series [15] has as its target T1, D(3) dopamine receptor. Briefly: Displacement of [3H]methyl-spiperone from recombinant human D3 receptor expressed in CHO cell membranes after 60 mins by scintillation counting method.
Series [16] is described as follows: AUC (0 to t) in Sprague-Dawley rat plasma at 2 mg/kg, po administered as single dose by LC-MS/MS analysis. The class given is ADME, organism-based. In a few lines:
as §1

Series [17] is described as follows: Oral bioavailability in Sprague-Dawley rat brain at 2 mg/kg administered as single dose by LC-MS/MS analysis. Format: ADME, organism-based. In a few lines:
as §1

The nature of series [18]: Cmax in Sprague-Dawley rat plasma at 2.0 mg/kg, po administered as single dose by LC-MS/MS analysis. The class given is ADME, organism-based. Further details: dose 2 mg/kg, route oral. In a few lines: as §1
Series [19] has as its target 5-hydroxytryptamine receptor 2A (Homo sapiens, UniProt P28223). Briefly: Antagonistic activity at 5-HT2A receptor (unknown origin) expressed in CHOK1 cells co-expressing G-alpha 15 assessed as inhibition of serotonin-induced calcium flux by Fluo-4 based FLIPR assay. The class given is functional, cell-based, CHO-K1.
Series [20] can be described thus: Ratio of AUC (0 to t) in Sprague-Dawley rat brain to plasma at 2 mg/kg, po. The class given is ADME, organism-based. The following applies: brain and plasma, read-out: Ratio AUC. In a few lines:
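Male Sprague-Dawley rats given the test compound once orally at 2.0 mg/kg. Vehicle was 5% DMSO, 10% Solutol HS 15 and 85% PBS. Heparinized blood sampled at 5, 15, 30 min and 1, 2, 4, 8, 24 h after dosing; brain concentrations also measured (ng/g). Ratio is brain AUC0-t over plasma AUC0-t.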

Chain of 5-hydroxytryptamine receptor 2A (P28223 whole entry): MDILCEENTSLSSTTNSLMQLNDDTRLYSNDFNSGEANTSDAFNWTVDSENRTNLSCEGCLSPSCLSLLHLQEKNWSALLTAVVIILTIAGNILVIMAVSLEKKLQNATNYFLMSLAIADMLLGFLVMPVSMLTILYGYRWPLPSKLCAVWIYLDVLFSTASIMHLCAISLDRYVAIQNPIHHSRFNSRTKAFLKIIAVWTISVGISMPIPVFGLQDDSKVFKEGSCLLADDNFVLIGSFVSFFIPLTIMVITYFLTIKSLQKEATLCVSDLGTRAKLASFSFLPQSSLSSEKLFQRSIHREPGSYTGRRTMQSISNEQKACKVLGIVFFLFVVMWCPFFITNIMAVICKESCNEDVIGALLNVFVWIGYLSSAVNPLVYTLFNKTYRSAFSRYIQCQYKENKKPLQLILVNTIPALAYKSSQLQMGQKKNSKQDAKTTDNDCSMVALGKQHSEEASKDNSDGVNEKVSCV

Take `O=C(N[C@H]1CC[C@H](CCN2CCN(c3nsc4ccccc34)CC2)CC1)c1ccco1`: the half-life in series [1] was 16.3 h; in series [11] it was 0.8 h. The Cmax turned out to be 52.8 ng/mL in series [2], 259 ng/mL in series [10] and 18.4 ng/mL in [18]. Also, the Tmax was found to be 0.5 h in series [3] and 2 h in series [9]. For the same compound, the result in series [4] was Active. The Activity result in series [5] was “Dose-dependent effect”; in series [6], “Non-Toxic”. The inhibition entry in series [7] was “Active”. The compound also displayed an inhibition in series [8] of 98.6%. For the same compound, in [12], the inhibition at 1 h, 1 µM turned out to be 50.6%. This compound showed a pEC50 in series [13] of less than 5.00. Besides, the pIC50 in [14] is 8.86; in [19], 7.50. Further, the pKi in [15] is 9.89. In [16], the exposure AUC(0-t) turned out to be 55 ng·h/mL. In series [17], this compound registered a bioavailability of 20.7%. Also, the Kp in [20] amounted to 16.1.

The term half-life denotes the time in which the quantity being followed falls by half. The term Cmax denotes the peak of the concentration-time curve. Broadly, the Tmax is the time at which the peak concentration occurs. Usually inhibition stands for the percentage by which the read-out fell short of the control. As usually defined, the pEC50 is −log10 of the EC50, conventionally taken in molar units. The low end stands for a large EC50, the high end for a small EC50. A word on the pIC50: it is the IC50 on a negative log10 scale, so that one unit is a factor of ten. As usually defined, the pKi is −log10 of the Ki, conventionally taken in molar units. A word on the AUC(0-t): it is the area under the concentration-time curve up to a stated or last time point. A higher AUC(0-t) goes with more exposure. The term bioavailability denotes the share of a dose that reaches the circulation, judged against a reference dose that is usually intravenous. Higher therefore signals much systemic uptake.
